Results on 6 molecules are retold here after ChEMBL document CHEMBL1124368 (J Med Chem, 1989).

The first assay concerns Mus musculus. Nature of the assay: (§1) Mean of weight gain from day 0 to day 24 at a dose of 3.125 mg/kg/day of compound. Type of assay: functional. More on the design: unit not given here.
Conditions: not given
The method in brief:
(§2)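 M5076 reticulum cell sarcoma: 10⁶ cells implanted im into the left leg of female BDF₁ mice (groups of five) on day 0. Drug in 10–20% DMSO in arachis oil was given ip daily on days 1–17. Weight change is the mean weight gain from day 0 to day 24.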
On to `CCc1nc(N)nc(N)c1-c1ccc(N(CC)Cc2ccccc2)c([N+](=O)[O-])c1`, for which the Weight change was 2.3.

The next assay deals with Mus musculus. Nature of the assay: Tumor volume in 24 days after tumor implantation at a dose of 6.25 mg/kg/day. Type of assay: functional.
Conditions: not given
Summed up:
(§3)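 10⁶ M5076 reticulum cell sarcoma cells were injected im into the left leg of female BDF₁ mice, five per group, on day 0. Compound in 10–20% DMSO/arachis oil was dosed ip daily on days 1–17. Tumor volumes (mm³) were recorded on days 12, 16, 20 and 24 after implantation, with NM marking a tumor that could not be measured.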
`CCc1nc(N)nc(N)c1-c1ccc(NCc2ccc(F)cc2)c([N+](=O)[O-])c1`: the Tumor volume is listed as 448 mm**3.

`CCc1nc(N)nc(N)c1-c1ccc(N(CC)Cc2ccccc2)c([N+](=O)[O-])c1` yielded a Tumor volume of 854 mm**3.

A further assay relates to Mus musculus. Description: Tumor volume in 16 days after tumor implantation at a dose of 3.125 mg/kg/day of compound. Type of assay: functional.
Conditions: not given
Summed up: as §3
For the molecule `CCc1nc(N)nc(N)c1-c1ccc(NCc2ccc(F)cc2)c([N+](=O)[O-])c1`, the Tumor volume is 337 mm**3.

The test system of the next assay is Mus musculus. Description: Ratio of tumor volume of test(T) animals compared to control(C) animals x 100 T/C(%)] at a dose of 12.50 mg/kg/day. Type of assay: functional.
Conditions: not given
The method in brief:
(§4)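 M5076 reticulum cell sarcoma: 10⁶ cells implanted im into the left leg of female BDF₁ mice (groups of five) on day 0. Treatment was ip, daily on days 1–17, in 10–20% DMSO in arachis oil. T/C% is treated tumor volume over control tumor volume × 100.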
As for `CCc1nc(N)nc(N)c1-c1ccc(NCc2ccc(F)cc2)c([N+](=O)[O-])c1`, the Antitumor activity is given as 17%.

In the case of `CCc1nc(N)nc(N)c1-c1ccc(N(CC)Cc2ccccc2)c([N+](=O)[O-])c1`, the Antitumor activity stood at 12%.

Another assay relates to Mus musculus. Description: Ratio of tumor volume of test(T) animals compared to control(C) animals x 100 T/C(%)] at a dose of 6.25 mg/kg/day. Type of assay: functional.
Conditions: not given
The method in brief:
as §4
On to `CCc1nc(N)nc(N)c1-c1ccc(NCc2ccc(F)cc2)c([N+](=O)[O-])c1`, for which the Antitumor activity turned out to be 20%.

For `CCc1nc(N)nc(N)c1-c1ccc(N(CC)Cc2ccccc2)c([N+](=O)[O-])c1`, the Antitumor activity amounted to 31%.

Another assay concerns Mus musculus. Description: Number of survivors versus treated on day 24 at a dose of 12.5 mg/kg/day of compound; Tumor not measurable. Type of assay: functional, organism-based.
Conditions: not given
As to `CCc1nc(N)nc(N)c1-c1ccc(N(CC)Cc2ccccc2)c([N+](=O)[O-])c1`, the Survivors result is given as “Not measurable”.

The next assay relates to Mus musculus. Description: Number of survivors versus treated on day 24 at a dose of 6.25 mg/kg/day of compound; Tumor not measurable. Type of assay: functional, organism-based.
Conditions: not given
In the case of `CCc1nc(N)nc(N)c1-c1ccc(N(CC)Cc2ccccc2)c([N+](=O)[O-])c1`, the Survivors entry is reported as “Not measurable”.

The next assay deals with Mus musculus. Description: Tumor volume in 20 days after tumor implantation at a dose of 3.125 mg/kg/day. Type of assay: functional.
Conditions: not given
The method in brief: as §3
For the molecule `CCc1nc(N)nc(N)c1-c1ccc(NCc2ccc(F)cc2)c([N+](=O)[O-])c1`, the Tumor volume amounted to 539 mm**3.

`CCc1nc(N)nc(N)c1-c1ccc(N(CC)Cc2ccccc2)c([N+](=O)[O-])c1`: the Tumor volume was 698 mm**3.

The target of the next assay is T1, Dihydrofolate reductase (Rattus norvegicus, UniProt Q920D2).
T1 sequence (Q920D2 whole entry): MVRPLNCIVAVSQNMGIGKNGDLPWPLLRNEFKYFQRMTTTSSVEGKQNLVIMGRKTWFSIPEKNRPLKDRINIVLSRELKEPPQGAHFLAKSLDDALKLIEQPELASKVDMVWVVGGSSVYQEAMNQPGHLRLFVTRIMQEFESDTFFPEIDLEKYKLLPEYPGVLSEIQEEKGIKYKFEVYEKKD
Description: In vitro inhibitory concentration against rat liver dihydrofolate reductase(DHFR). The settings on record: read-out: I50. The method in brief:
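Partially purified rat liver DHFR, prepared by the Bertino and Fischer method, assayed spectrophotometrically at 340 nm. I50 is the final inhibitor concentration that cuts the reaction rate to 50% of the uninhibited rate. […] Inhibitors were dissolved in 0.1 M HCl or 95% ethanol.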
`CCc1nc(N)nc(N)c1-c1ccc(Cl)c([N+](=O)[O-])c1`: the IC50 was found to be 0.08 µM.

For the molecule `CCc1nc(N)nc(N)c1-c1ccc(N(C)C2CCCCC2)c(N)c1`, the IC50 worked out at 8.5 µM.

As for `CCc1nc(N)nc(N)c1-c1ccc(N2CCCCC2)c(N)c1`, the IC50 is above 25 µM.

Consider `CCc1nc(N)nc(N)c1-c1ccc(N(CC)Cc2ccccc2)c(N)c1`, for which the IC50 was 4 µM.

The subject of the next assay is Mus musculus. Description: Mean of weight gain from day 0 to day 24 at a dose of 12.5 mg/kg/day of compound. Type of assay: functional. More on the design: unit not given here.
Conditions: not given
The method in brief: as §2
Regarding `CCc1nc(N)nc(N)c1-c1ccc(NCc2ccc(F)cc2)c([N+](=O)[O-])c1`, the Weight change was 2.

`CCc1nc(N)nc(N)c1-c1ccc(N(CC)Cc2ccccc2)c([N+](=O)[O-])c1` returned a Weight change of 1.1.

For a further assay, the system named is Mus musculus. Description: Mean of weight gain from day 0 to day 24 at a dose of 25 mg/kg/day of compound. Type of assay: functional. Further details: unit not given here.
Conditions: not given
Summed up:
as §2
`CCc1nc(N)nc(N)c1-c1ccc(NCc2ccc(F)cc2)c([N+](=O)[O-])c1` gave a Weight change of 4.3.

With `CCc1nc(N)nc(N)c1-c1ccc(N(CC)Cc2ccccc2)c([N+](=O)[O-])c1`, the Weight change was determined as 0.8.

A further assay deals with Mus musculus. Nature of the assay: Tumor volume in 24 days after tumor implantation at a dose of 3.125 mg/kg/day. Type of assay: functional.
Conditions: not given
Summed up: as §3
With `CCc1nc(N)nc(N)c1-c1ccc(NCc2ccc(F)cc2)c([N+](=O)[O-])c1`, the Tumor volume is reported as 1555 mm**3.

As for `CCc1nc(N)nc(N)c1-c1ccc(N(CC)Cc2ccccc2)c([N+](=O)[O-])c1`, the Tumor volume was 1375 mm**3.

A further assay deals with Mus musculus. Description: Ratio of tumor volume of test(T) animals compared to control(C) animals x 100 T/C(%)] at a dose of 3.125 mg/kg/day. Type of assay: functional.
Conditions: not given
Summed up:
as §4
Turning to `CCc1nc(N)nc(N)c1-c1ccc(NCc2ccc(F)cc2)c([N+](=O)[O-])c1`, the Antitumor activity is recorded as 68%.

As to `CCc1nc(N)nc(N)c1-c1ccc(N(CC)Cc2ccccc2)c([N+](=O)[O-])c1`, the Antitumor activity turned out to be 50%.

The test system of another assay is Mus musculus. Nature of the assay: Mean of weight gain from day 0 to day 24 at a dose of 6.25 mg/kg/day. Type of assay: functional. Further details: unit not given here.
Conditions: not given
Summed up: as §2
With `CCc1nc(N)nc(N)c1-c1ccc(NCc2ccc(F)cc2)c([N+](=O)[O-])c1`, the Weight change stood at 2.5.

Molecule `CCc1nc(N)nc(N)c1-c1ccc(N(CC)Cc2ccccc2)c([N+](=O)[O-])c1` registered a Weight change of 1.6.

In a further assay the test system is Mus musculus. Description: Tumor volume in 20 days after tumor implantation at a dose of 6.25 mg/kg/day of compound. Type of assay: functional.
Conditions: not given
Summed up: as §3
`CCc1nc(N)nc(N)c1-c1ccc(N(CC)Cc2ccccc2)c([N+](=O)[O-])c1`: the Tumor volume is given as 492 mm**3.

The subject of a further assay is Mus musculus. Described as §1. Type of assay: functional.
Conditions: not given
Summed up:
as §2
For `CCc1nc(N)nc(N)c1-c1ccc(NCc2ccc(F)cc2)c([N+](=O)[O-])c1`, the Weight change was found to be 3.8.

The subject of another assay is Mus musculus. Description: Tumor volume in 24 days after tumor implantation at a dose of 12.5 mg/kg/day. Type of assay: functional.
Conditions: not given
The method in brief: as §3
`CCc1nc(N)nc(N)c1-c1ccc(NCc2ccc(F)cc2)c([N+](=O)[O-])c1` registered a Tumor volume of 386 mm**3.

`CCc1nc(N)nc(N)c1-c1ccc(N(CC)Cc2ccccc2)c([N+](=O)[O-])c1` registered a Tumor volume of 316 mm**3.

Another assay relates to Mus musculus. Description: Ratio of tumor volume of test(T) animals compared to control(C) animals x 100 T/C(%)] at a dose of 25 mg/kg/day. Type of assay: functional.
Conditions: not given
The method in brief:
as §4
For `CCc1nc(N)nc(N)c1-c1ccc(NCc2ccc(F)cc2)c([N+](=O)[O-])c1`, the Antitumor activity is given as below 8%.

Turning to `CCc1nc(N)nc(N)c1-c1ccc(N(CC)Cc2ccccc2)c([N+](=O)[O-])c1`, the Antitumor activity is on record as below 8%.
